Assay outcomes as filed in PubChem BioAssay.
The list is not random: actives were taken first. Their share in the collection is about 1.4%.
SKN-1 inh – C. elegans SKN-1 inhibition; C. elegans VP596 Pgst-4::GFP/RFP ratio, acrylamide-induced, 24 h; inhibition, % at 21.8 µM; 0.49% of 360,000 active;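 active = interference check ratio from 0.5 to 1.5 plus GFP to RFP signal ratio inhibition reaching or exceeding a fixed threshold, cut at about 30% in these data, passing the limit was not always enough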
iPSC survival up – increases survival of single human iPS cells; hiPSC single-cell survival, ATPlite luminescence; 100% = ROCK inhibitor wells, 0% = DMSO; 0.044% of 360,000 active; survival enhancement, % at 20 µM; in the data active = survival enhancement above about 18%;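 also: cells exposed to compounds for 16 hours before the ATP read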
NRP1-CendR mod – NRP-1/CendR interaction modulation; FAM-RPARPAR peptide binding to NRP-1, fluorescence polarization; inhibition, % at 25 µM; O14786; 0.85% of 360,000 active; AID 602438;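 active = inhibition or corrected inhibition above about 18%, plus a signal ratio from 0.5 to 1.5, limit read from the data, passing the limit was not always enough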
MT1-MMP act inh – inhibitors of human MT1-MMP activation; P50281; HT1080 RFP-PRO-GFP cells, GFP/RFP ratio fluorescence, overnight; percent of plate control window, DMSO zero; GFP/RFP ratio change, % at 20 µM; 0.061% of 360,000 active;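 active = GFP/RFP ratio change of at least 30% with cell ATP level not reduced by more than half and red fluorescence within 50% of control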
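Assay system: RFP-PRO-GFP reporter HT1080 cells; read-out basis: GFP/RFP fluorescence ratio; benchmarks: DMSO wells and RFP-L50D-GFP cells; doses: 20 µM single dose, 1% DMSO; schedule: overnight cell settling, then overnight compound exposure, 37 °C, 5% CO2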
* = called active by the depositor; x = no result given.

SMILES	SKN-1 inh	iPSC survival up	NRP1-CendR mod	MT1-MMP act inh
O=C(Nc1cccnc1)c1cc(-c2ccc(Cl)c(Cl)c2)on1	3	0	-7	5
CCNS(=O)(=O)c1cccc(C(=O)c2c(C)cc3ccccn23)c1	2	-2	-5	2
Cc1c(C#N)c(O)n(CCO)c(=O)c1N=Nc1ccc2c(c1)COC2=O	48*	6	-15	5
Clc1cccc(Cl)c1Cn1cc(Br)cn1	-30	5	-1	0
CCOCCCNC(=O)c1c(C)[nH]c(C(=O)OCC)c1C	-2	-2	-6	1
CCOc1ccccc1C1CC(=O)NC2=C1C(=O)CC(C)(C)C2 (stereo not drawn)	-4	-1	26*	4
COCCn1c(-c2ccc(OC)cc2)cnc1SCC(=O)Nc1cccc2ccccc12	3	-1	26*	-2
CCCCCCCCN1[C@@H](CC(=O)O)c2ccc(C(F)(F)F)cc2S1(=O)=O	4	0	28*	3
S=C(Nc1ccc(Cl)cc1Cl)Nc1ccccc1Oc1ccccc1	0	3	3	1
CS(=O)(=O)c1ccc(Nc2nc(C(N)Cc3ccc(Cl)cc3)cs2)cc1 (stereo not drawn)	14	1	33*	-7
O=C(NCc1ccc(F)cc1)C1CCCN(S(=O)(=O)c2ccc(Br)s2)C1 (stereo not drawn)	-3	-1	-1	-5
COc1cccc(C2c3[nH]c4ccccc4c3CCN2C(=O)c2ccccc2F)c1OC (stereo not drawn)	1	0	-2	-8
O=C(NCCN1CCN(C(=O)c2cccc(OC(F)F)c2)CC1)c1cccc(OC(F)F)c1	4	-2	22*	-5
Cc1ccc(SCC(=O)N(C)C2CCS(=O)(=O)C2)c(C)c1 (stereo not drawn)	11	0	1	-3
Cn1c(SCc2nnc(-c3ccc(F)cc3)o2)nnc1C1COc2ccccc2O1 (stereo not drawn)	-9	1	6	x
Cc1ccc(C(=O)N/C(=C\c2ccccc2)C(=O)NCCCn2ccnc2)cc1	1	-2	23*	-1
Cc1c(C(=O)N2CCN(S(=O)(=O)c3ccccc3F)CC2)oc2c(Cl)cccc12	45*	0	-2	x
CCCCN1C(=O)/C(=C/C=C2/CC(C)(C)CN2C)SC1=S	-9	-1	131	-109
CC1OC2CC(=O)OC2C2=C1C(=O)c1c(O)cccc1C2=O (stereo not drawn)	-3	0	38*	-178
COc1ccc2c3c(cccc13)N(C)N=C2C	41*	1	63*	-38
C[C@H](CO)N1C[C@H](C)[C@@H](CN(C)S(C)(=O)=O)Oc2ccc(NC(=O)NC3CCCCC3)cc2C1=O	6	-3	31*	-1
CCOC(=O)CNC(=O)N1CCC(CCOc2ccccc2)(C(=O)OCC)CC1	-9	-1	6	4
COc1cccc(-c2nnc(Nc3nc4c(F)cccc4s3)o2)c1	6	-3	33*	11
CCOc1ccc(S(=O)(=O)NCc2ccccn2)cc1NC(=O)c1ccccc1F	7	0	11	11
CCOc1cc(NC(=S)NC)c(OCC)cc1NC(=O)c1ccc(OC)cc1	1	0	21*	-3
SMILES	SKN-1 inh	iPSC survival up	NRP1-CendR mod	MT1-MMP act inh
O=C(c1ccccc1)C1CCN(C(=O)c2ccc(Cl)cc2)CC1	-15	0	0	-4
NS(=O)(=O)c1ccc(N/N=C/c2cn(-c3ccccc3)nc2-c2cccs2)c([N+](=O)[O-])c1	14	4	-9	24
O=C(c1ccco1)N1CCN(c2ccc([N+](=O)[O-])cn2)CC1	1	0	6	-8
N#CC1=C(SCC(=O)Nc2nccs2)NC(=O)CC1c1ccccc1 (stereo not drawn)	4	0	-15	-4
COC(=O)CCCC1=CC2=CC(=O)C(C)(OC(=O)c3cccs3)C(=O)C2=CN1Cc1ccco1 (stereo not drawn)	9	0	14	6
COc1cccc(C(c2sc3ncnn3c2O)N2CCc3ccccc3C2)c1 (stereo not drawn)	-6	-1	-9	1
Cc1cc(CNC(=O)CC2C(=O)NCCN2CC(C)(C)C)nn1C (stereo not drawn)	13	8	12	-4
COc1ccc(CN(CCCN2CCOCC2)C(=O)Nc2cccc(Cl)c2)cc1OC	1	0	27*	-5
CCCN(CC(=O)Nc1ccccc1OC)C(=O)Cc1ccccc1F	-2	0	6	-4
Cc1ccc(NC(=O)Cn2ncc3c([nH]c4ccccc43)c2=O)cc1Cl	3	0	-6	4
O=S(=O)(c1cccc2ccccc12)N1CCSC1	1	-2	30*	7
O=C(O)C1C2CCC(C2)C1C(=O)Nc1cccc([N+](=O)[O-])c1 (stereo not drawn)	3	-1	18	1
CNC(=O)CSc1nnc(-c2ccco2)n1-c1cc(C)ccc1C	-5	1	9	1
